In ChEMBL document CHEMBL3526002, “Tissue distribution and identification of radioactivity components at elimination phase after oral administration of [¹⁴C]CS-1036, an α-amylase inhibitor, to rats” (Drug Metab Dispos, 2013):

Experiments:
Format in all cases: ADME, organism-based
Conditions in all cases: in vivo
Heart = assay: Drug uptake in albino F344/DuCrlCrlj rat heart at 5 mg/kg, po after 336 hrs by liquid scintillation counting; design: dose 5 mg/kg, dosed compound name [14C]CS-1036, route oral
Harderian gland [1] = assay: Drug uptake in albino F344/DuCrlCrlj rat harderian gland assessed as ng equivalent of CS-1036 at 5 mg/kg, po after 4 hrs by liquid scintillation counting; design: dose 5 mg/kg, dosed compound name [14C]CS-1036, route oral
Cerebellum [2] = assay: Drug uptake in albino F344/DuCrlCrlj rat cerebellum assessed as ng equivalent of CS-1036 at 5 mg/kg, po after 72 hrs by liquid scintillation counting; design: dose 5 mg/kg, dosed compound name [14C]CS-1036, route oral
[3] = Drug uptake in albino F344/DuCrlCrlj rat urinary bladder assessed as ng equivalent of CS-1036 at 5 mg/kg, po after 24 hrs by liquid scintillation counting; design: dose 5 mg/kg, dosed compound name [14C]CS-1036, route oral
[4] = Drug uptake in albino F344/DuCrlCrlj rat eyeball assessed as ng equivalent of CS-1036 at 5 mg/kg, po after 168 hrs by liquid scintillation counting; design: dose 5 mg/kg, dosed compound name [14C]CS-1036, route oral
Harderian gland [5] = assay: Drug uptake in albino F344/DuCrlCrlj rat harderian gland at 5 mg/kg, po after 24 hrs by liquid scintillation counting; design: dose 5 mg/kg, dosed compound name [14C]CS-1036, route oral
Plasma [6] = assay: Drug uptake in albino F344/DuCrlCrlj rat plasma at 5 mg/kg, po after 8 hrs by liquid scintillation counting; design: dose 5 mg/kg, dosed compound name [14C]CS-1036, route oral
Pancreas [7] = assay: Drug uptake in albino F344/DuCrlCrlj rat pancreas assessed as ng equivalent of CS-1036 at 5 mg/kg, po after 24 hrs by liquid scintillation counting; design: dose 5 mg/kg, dosed compound name [14C]CS-1036, route oral
Cerebrum [8] = assay: Drug uptake in albino F344/DuCrlCrlj rat cerebrum at 5 mg/kg, po after 336 hrs by liquid scintillation counting; design: dose 5 mg/kg, dosed compound name [14C]CS-1036, route oral
Summary of the method: (§1)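 Single oral [14C]CS-1036 at 5 mg/kg was given to male rats (159–167 g; n = 3). Cerebrum was collected after aortic bleeding at 1, 4, 8, 24, 72, 168 or 336 h, weighed, and homogenized in 2 volumes of saline. A 0.5 ml aliquot was solubilized in Soluene-350 and counted by LSC with external-standard correction. Results are in ng equivalent/g tissue from specific activity and sample weight.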

Spleen [9] = assay: Drug uptake in albino F344/DuCrlCrlj rat spleen assessed as ng equivalent of CS-1036 at 5 mg/kg, po after 336 hrs by liquid scintillation counting; design: dose 5 mg/kg, dosed compound name [14C]CS-1036, route oral
Large intestine [10] = assay: Drug uptake in albino F344/DuCrlCrlj rat large intestine at 5 mg/kg, po after 168 hrs by liquid scintillation counting; design: dose 5 mg/kg, dosed compound name [14C]CS-1036, route oral
Aorta [11] = assay: Drug uptake in albino F344/DuCrlCrlj rat aorta assessed as ng equivalent of CS-1036 at 5 mg/kg, po after 4 hrs by liquid scintillation counting; design: dose 5 mg/kg, dosed compound name [14C]CS-1036, route oral
Thymus = assay: Drug uptake in albino F344/DuCrlCrlj rat thymus at 5 mg/kg, po after 8 hrs by liquid scintillation counting; design: dose 5 mg/kg, dosed compound name [14C]CS-1036, route oral
Lung [12] = assay: Drug uptake in albino F344/DuCrlCrlj rat lung assessed as ng equivalent of CS-1036 at 5 mg/kg, po after 8 hrs by liquid scintillation counting; design: dose 5 mg/kg, dosed compound name [14C]CS-1036, route oral
Adrenal gland [13] = assay: Drug uptake in albino F344/DuCrlCrlj rat adrenal gland at 5 mg/kg, po after 4 hrs by liquid scintillation counting; design: dose 5 mg/kg, dosed compound name [14C]CS-1036, route oral
Aorta [14] = assay: Drug uptake in albino F344/DuCrlCrlj rat aorta assessed as ng equivalent of CS-1036 at 5 mg/kg, po after 168 hrs by liquid scintillation counting; design: dose 5 mg/kg, dosed compound name [14C]CS-1036, route oral
Large intestine [15] = assay: Drug uptake in albino F344/DuCrlCrlj rat large intestine at 5 mg/kg, po after 24 hrs by liquid scintillation counting; design: dose 5 mg/kg, dosed compound name [14C]CS-1036, route oral
Plasma [16] = assay: Drug uptake in albino F344/DuCrlCrlj rat plasma assessed as ng equivalent of CS-1036 at 5 mg/kg, po after 4 hrs by liquid scintillation counting; design: dose 5 mg/kg, dosed compound name [14C]CS-1036, route oral
Adrenal gland [17] = assay: Drug uptake in albino F344/DuCrlCrlj rat adrenal gland at 5 mg/kg, po after 336 hrs by liquid scintillation counting; design: dose 5 mg/kg, dosed compound name [14C]CS-1036, route oral
Cerebellum [18] = assay: Drug uptake in albino F344/DuCrlCrlj rat cerebellum assessed as ng equivalent of CS-1036 at 5 mg/kg, po after 168 hrs by liquid scintillation counting; design: dose 5 mg/kg, dosed compound name [14C]CS-1036, route oral
Pancreas [19] = assay: Drug uptake in albino F344/DuCrlCrlj rat pancreas assessed as ng equivalent of CS-1036 at 5 mg/kg, po after 72 hrs by liquid scintillation counting; design: dose 5 mg/kg, dosed compound name [14C]CS-1036, route oral
Lung [20] = assay: Drug uptake in albino F344/DuCrlCrlj rat lung at 5 mg/kg, po after 24 hrs by liquid scintillation counting; design: dose 5 mg/kg, dosed compound name [14C]CS-1036, route oral
Kidney = assay: Drug uptake in albino F344/DuCrlCrlj rat kidney at 5 mg/kg, po after 4 hrs by liquid scintillation counting; design: dose 5 mg/kg, dosed compound name [14C]CS-1036, route oral
[21] = Drug uptake in albino F344/DuCrlCrlj rat urinary bladder at 5 mg/kg, po after 336 hrs by liquid scintillation counting; design: dose 5 mg/kg, dosed compound name [14C]CS-1036, route oral
Plasma [22] = assay: Drug uptake in albino F344/DuCrlCrlj rat plasma assessed as ng equivalent of CS-1036 at 5 mg/kg, po after 8 hrs by liquid scintillation counting; design: dose 5 mg/kg, dosed compound name [14C]CS-1036, route oral
[23] = Drug uptake in albino F344/DuCrlCrlj rat epididymis assessed as ng equivalent of CS-1036 at 5 mg/kg, po after 1 hr by liquid scintillation counting; design: dose 5 mg/kg, dosed compound name [14C]CS-1036, route oral
[24] = Drug uptake in albino F344/DuCrlCrlj rat urinary bladder assessed as ng equivalent of CS-1036 at 5 mg/kg, po after 1 hr by liquid scintillation counting; design: dose 5 mg/kg, dosed compound name [14C]CS-1036, route oral
Plasma [25] = assay: Drug uptake in albino F344/DuCrlCrlj rat plasma at 5 mg/kg, po after 1 hr by liquid scintillation counting; design: dose 5 mg/kg, dosed compound name [14C]CS-1036, route oral
[26] = Drug uptake in albino F344/DuCrlCrlj rat mandibular gland at 5 mg/kg, po after 4 hrs by liquid scintillation counting; design: dose 5 mg/kg, dosed compound name [14C]CS-1036, route oral
Pancreas [27] = assay: Drug uptake in albino F344/DuCrlCrlj rat pancreas assessed as ng equivalent of CS-1036 at 5 mg/kg, po after 336 hrs by liquid scintillation counting; design: dose 5 mg/kg, dosed compound name [14C]CS-1036, route oral
Plasma [28] = assay: Drug uptake in albino F344/DuCrlCrlj rat plasma at 5 mg/kg, po after 168 hrs by liquid scintillation counting; design: dose 5 mg/kg, dosed compound name [14C]CS-1036, route oral
Spleen [29] = assay: Drug uptake in albino F344/DuCrlCrlj rat spleen at 5 mg/kg, po after 1 hr by liquid scintillation counting; design: dose 5 mg/kg, dosed compound name [14C]CS-1036, route oral
Zone of skin [30] = assay: Drug uptake in albino F344/DuCrlCrlj rat skin at 5 mg/kg, po after 24 hrs by liquid scintillation counting; design: dose 5 mg/kg, dosed compound name [14C]CS-1036, route oral
[31] = Drug uptake in albino F344/DuCrlCrlj rat mandibular gland at 5 mg/kg, po after 24 hrs by liquid scintillation counting; design: dose 5 mg/kg, dosed compound name [14C]CS-1036, route oral
Zone of skin [32] = assay: Drug uptake in albino F344/DuCrlCrlj rat skin at 5 mg/kg, po after 4 hrs by liquid scintillation counting; design: dose 5 mg/kg, dosed compound name [14C]CS-1036, route oral
Cerebrum [33] = assay: Drug uptake in albino F344/DuCrlCrlj rat cerebrum at 5 mg/kg, po after 4 hrs by liquid scintillation counting; design: dose 5 mg/kg, dosed compound name [14C]CS-1036, route oral; summary of the method: as §1
Plasma [34] = assay: Drug metabolism in albino F344/DuCrlCrlj rat plasma assessed as (2R,3R,4R)-2-(hydroxymethyl)pyrrolidine-3,4-diol formation at 10 mg/kg, po after 8 to 72 hrs by liquid scintillation counting; design: dose 10 mg/kg, dosed compound name [14C]CS-1036, route oral
Plasma [35] = assay: Drug uptake in albino F344/DuCrlCrlj rat plasma at 5 mg/kg, po after 72 hrs by liquid scintillation counting; design: dose 5 mg/kg, dosed compound name [14C]CS-1036, route oral

SMILES: C[C@H]1O[C@@H](O[C@H]2[C@H](O)[C@@H](O)[C@@H](O[14C@H]3[14C@H](O)[14CH2]N[14C@@H]3[14CH2]O)O[C@@H]2CO)[C@H](O)[C@@H](O)[C@@H]1O
- Radiolabel recovery (Heart): 7.28 ngequiv/g
- Radiolabel recovery (Harderian gland [1]): 5.1 ngequiv/g
- Radiolabel recovery (Cerebellum [2]): 6.4 ngequiv/g
- Radiolabel recovery [3]: 8.6 ngequiv/g
- Radiolabel recovery [4]: 2.3 ngequiv/g
- Radiolabel recovery (Harderian gland [5]): 290 ngequiv/g
- Radiolabel recovery (Plasma [6]): 27.7 ngequiv/ml
- Radiolabel recovery (Pancreas [7]): 25 ngequiv/g
- Radiolabel recovery (Cerebrum [8]): 4.88 ngequiv/g
- Radiolabel recovery (Spleen [9]): 2.83 ngequiv/g
- Radiolabel recovery (Large intestine [10]): 26.4 ngequiv/g
- Radiolabel recovery (Aorta [11]): 13.3 ngequiv/g
- Radiolabel recovery (Thymus): 43.4 ngequiv/g
- Radiolabel recovery (Lung [12]): 72.1 ngequiv/g
- Radiolabel recovery (Adrenal gland [13]): 33.3 ngequiv/g
- Radiolabel recovery (Aorta [14]): 6.8 ngequiv/g
- Radiolabel recovery (Large intestine [15]): 299 ngequiv/g
- Radiolabel recovery (Plasma [16]): 26.7 ngequiv/ml
- Radiolabel recovery (Adrenal gland [17]): 19.5 ngequiv/g
- Radiolabel recovery (Cerebellum [18]): 3.37 ngequiv/g
- Radiolabel recovery (Pancreas [19]): 82 ngequiv/g
- Radiolabel recovery (Lung [20]): 72 ngequiv/g
- Radiolabel recovery (Kidney): 383 ngequiv/g
- Radiolabel recovery [21]: 11.7 ngequiv/g
- Radiolabel recovery (Plasma [22]): 10.8 ngequiv/ml
- Radiolabel recovery [23]: 2.8 ngequiv/g
- Radiolabel recovery [24]: 520 ngequiv/g
- Radiolabel recovery (Plasma [25]): 90.6 ngequiv/ml
- Radiolabel recovery [26]: 51.1 ngequiv/g
- Radiolabel recovery (Pancreas [27]): 11.2 ngequiv/g
- Radiolabel recovery (Plasma [28]): 3.57 ngequiv/ml
- Radiolabel recovery (Spleen [29]): 65.6 ngequiv/g
- Radiolabel recovery (Zone of skin [30]): 53.9 ngequiv/g
- Radiolabel recovery [31]: 118 ngequiv/g
- Radiolabel recovery (Zone of skin [32]): 33 ngequiv/g
- Radiolabel recovery (Cerebrum [33]): 12.2 ngequiv/g
- Drug metabolism (Plasma [34]): metabolite_detected
- Radiolabel recovery (Plasma [35]): 14.5 ngequiv/ml
